Results published in ChEMBL document CHEMBL1140143, “Combining ligand-based pharmacophore modeling, quantitative structure-activity relationship analysis and in silico screening for the discovery of new potent hormone sensitive lipase inhibitors” (J Med Chem, 2008).

Columns and labels:
[1] = target: T1, Hormone-sensitive lipase (Rattus norvegicus) (UniProt P15304); test: Inhibition of HSL in Wistar rat isolated fat cells at 10 uM by spectrophotometric assay
T1 sequence (whole entry): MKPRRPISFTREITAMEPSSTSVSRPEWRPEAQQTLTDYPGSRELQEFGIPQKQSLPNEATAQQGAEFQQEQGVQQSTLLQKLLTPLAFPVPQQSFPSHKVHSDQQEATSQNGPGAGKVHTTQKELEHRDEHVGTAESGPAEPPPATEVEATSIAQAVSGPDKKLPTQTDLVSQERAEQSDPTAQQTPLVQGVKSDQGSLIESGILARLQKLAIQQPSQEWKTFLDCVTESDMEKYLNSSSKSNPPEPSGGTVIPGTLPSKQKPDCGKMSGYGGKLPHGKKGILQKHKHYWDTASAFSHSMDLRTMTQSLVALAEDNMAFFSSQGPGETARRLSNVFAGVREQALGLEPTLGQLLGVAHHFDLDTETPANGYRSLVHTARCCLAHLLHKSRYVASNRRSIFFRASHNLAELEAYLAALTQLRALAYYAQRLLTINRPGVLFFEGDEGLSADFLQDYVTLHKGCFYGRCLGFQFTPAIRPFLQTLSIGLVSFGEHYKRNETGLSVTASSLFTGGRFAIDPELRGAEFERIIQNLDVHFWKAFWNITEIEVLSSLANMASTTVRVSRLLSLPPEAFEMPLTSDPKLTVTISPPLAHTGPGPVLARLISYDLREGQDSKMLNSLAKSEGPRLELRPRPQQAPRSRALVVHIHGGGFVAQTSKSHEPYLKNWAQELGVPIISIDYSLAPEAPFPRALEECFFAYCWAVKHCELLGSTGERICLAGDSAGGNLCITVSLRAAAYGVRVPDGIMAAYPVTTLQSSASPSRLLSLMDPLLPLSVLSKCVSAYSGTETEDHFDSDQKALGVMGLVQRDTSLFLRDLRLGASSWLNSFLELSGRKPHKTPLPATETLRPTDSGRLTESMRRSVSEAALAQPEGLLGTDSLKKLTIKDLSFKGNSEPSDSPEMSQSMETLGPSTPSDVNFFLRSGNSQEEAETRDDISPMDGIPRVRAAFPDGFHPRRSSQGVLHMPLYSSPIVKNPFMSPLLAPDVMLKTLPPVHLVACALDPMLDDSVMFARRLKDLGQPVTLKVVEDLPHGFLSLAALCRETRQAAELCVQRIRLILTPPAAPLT
Procedure, shortened: (§1)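 HSL extract from male Wistar rat epididymal fat cells (collagenase-isolated, homogenized in Tris-HCl pH 7.0/sucrose, ether-extracted supernatant). Enzyme preincubated with compound 30 min at 37 °C, then p-nitrophenyl butyrate added at 10 µM in phosphate buffer pH 7.25 with dithioerythritol; DMSO ≤1.0%. A400 read at 1, 3, 6 min at 37 °C; residual activity versus no-compound control; mean of ≥3 measurements.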

[2] = target: T1, Hormone-sensitive lipase (Rattus norvegicus); test: Inhibition of HSL in Wistar rat isolated fat cells at 1 uM by spectrophotometric assay; procedure, shortened: as §1
Hormone-sensitive lipase = target: T2, Hormone-sensitive lipase (Rattus norvegicus, UniProt P15304); test: Inhibition of HSL in Wistar rat isolated fat cells by spectrophotometric assay
T2 sequence (P15304 whole entry): T1 sequence (whole entry)

Row | SMILES | inhibition [1] [%] | inhibition [2] [%] | IC50 (Hormone-sensitive lipase) [nM]
1 | COC1=CC(=O)OC(c2ccco2)C1 (stereo not given) | 12 | – | –
2 | COc1ccc2cc([C@H](C)C(=O)O)ccc2c1 | 64 | – | –
3 | CC1(C)C(C(=O)OC(C#N)c2cccc(Oc3ccccc3)c2)C1(C)C (stereo not given) | – | 35 | –
4 | COC1=CC(=O)OC(C)(c2ccccc2)C1 (stereo not given) | 24 | – | –
5 | Cc1ccc(S(=O)(=O)Nc2cccc3cc(Cl)ccc23)cc1 | – | 15 | –
6 | CC(C)[C@H](C(=O)O[C@H](C#N)c1cccc(Oc2ccccc2)c1)c1ccc(Cl)cc1 | – | 33 | –
7 | O=C(COC(=O)c1ccccc1)c1ccccc1 | – | 9 | –
8 | O=C(/C=C/c1ccccc1)OCCc1ccccc1 | – | 12 | –
9 | CCOC(=O)c1nc2ccccc2nc1NCc1ccc(OC)cc1 | – | 27 | –
10 | CC(=O)Oc1cc(OCCCc2ccc(F)cc2)cc2c1-c1ccccc1CC2 | – | 24 | –
11 | COc1cccc(CSC(C(=O)O)c2ccccc2)c1 (stereo not given) | – | 67 | 510
12 | COC(=O)Cc1nc2ccc(OC)cc2nc1O | 15 | – | –
13 | COC(=O)c1nnn(CCc2c[nH]c3ccccc23)c1C(=O)OC | 52 | – | 5000
14 | CCSCc1ccccc1OC(=O)NC [ETHIOFENCARB] | 52 | – | 370
15 | O=c1c(O)c(-c2ccccc2)oc2ccccc12 | – | 23 | –
16 | COc1ccc(C(=O)c2ccccc2)c(O)c1 [OXYBENZONE] | 44 | – | 3250
17 | CCC(CCC#N)C(=O)c1ccc(C)o1 (stereo not given) | 14 | – | –
18 | CCOc1ccc([Si](C)(C)CCCc2ccc(F)c(Oc3ccccc3)c2)cc1 | – | 6 | –
19 | O=C(OCc1ccccc1)c1ccccc1 [BENZYL BENZOATE] | 66 | – | 1100
20 | COC(=O)c1cc(Oc2ccc(Cl)cc2Cl)ccc1[N+](=O)[O-] [BIFENOX] | – | 60 | 430
21 | COc1ccc(Br)c(C(=O)O)c1OS(=O)(=O)c1ccc(C)cc1 | 30 | – | –
22 | CC(C)C(C(=O)OC(C#N)c1cccc(Oc2ccccc2)c1)c1ccc(Cl)cc1 (stereo not given) | – | 37 | –
23 | CCCCOc1ccc(Oc2ccc(C(F)(F)F)cc2[N+](=O)[O-])cc1 | – | 64 | 210
24 | Cc1ncc(COCc2ccccc2)c(CO)c1OCc1ccccc1 | 31 | – | –

Row | SMILES | inhibition [1] [%] | inhibition [2] [%] | IC50 (Hormone-sensitive lipase) [nM]
25 | O=S(=O)(Oc1ccc(Cl)cc1)c1ccc(Cl)cc1 | 26 | – | –
26 | COc1ccc(Cc2ccc3nc(O)cc(C)c3c2)cc1S(=O)(=O)O | 24 | – | –
27 | CC(C)=NNc1ccnc(SCc2ccccc2)n1 | 2 | – | –
28 | COc1cc(CNC(=O)CCCC/C=C/C(C)C)ccc1O | 33 | – | –
29 | COc1ccc(C(O)c2cc3ccccc3n2S(=O)(=O)c2ccccc2)cc1 (stereo not given) | 29 | – | –
30 | Cc1ccc(-c2nc(SCc3ccccc3)nc(O)c2CCO)cc1 | – | 45 | –
31 | COC(=O)C1Oc2ccc(Cl)cc2C1=O (stereo not given) | 3 | – | –
32 | COC(=O)c1ccc(C)c(NS(=O)(=O)c2ccc3c(c2)c(=O)sn3C)c1 | 24 | – | –
33 | O=C(NC(Cc1ccccc1)C(=O)O)C(=O)c1c[nH]c2ccc(Cl)cc12 (stereo not given) | 26 | – | –
34 | Cc1c(C(C)C)c(=O)on1C(=O)N1CCSCC1 | – | – | 8
35 | CCOCCc1c(C)n(C(=O)N2CCC(C)CC2)oc1=O | – | – | 3
36 | Cc1c(C(C)C)c(=O)on1C(=O)N(C)Cc1ccco1 | – | – | 4
37 | Cc1c(C(C)C)c(=O)on1C(=O)N(C)Cc1cccc(F)c1 | – | – | 5
38 | CCCCCCSc1nc(-c2ccc(C)cc2)nn1C(=O)N(C)C | – | – | 882
39 | Cc1c(C)n(C(=O)N2CCCCC2)oc1=O | – | – | 13
40 | COc1nn(-c2ccc(NC(=O)c3ccc(C(C)(C)C)cc3)cc2)c(=O)o1 | – | – | 0.41
41 | O=C(/C(=N/c1ccccc1)NO)c1ccccc1 | 23 | – | –
42 | O=C(CC(=O)c1ccccc1)c1ccccc1 | 28 | – | –
43 | CSc1nc(-c2ccc(OC(F)(F)F)cc2)nn1C(=O)N(C)C | – | – | 1.76
44 | Cc1c(C2CCSCC2)c(=O)on1C(=O)N1CCC(C)CC1 | – | – | 6
45 | CCOC(=O)c1c(C)c2c(n1C)CC/C(=C\N1CCCCC1)C2=O | 10 | – | –
46 | Cc1c(C(C)C)c(=O)on1C(=O)N1CCN(c2ccccc2Cl)CC1 | – | – | 30
47 | O=C(O)/C(=N\OCc1ccccc1)c1ccccc1 | – | 21 | –
48 | Cc1c(CCOc2ccccc2)c(=O)on1C(=O)N1CCCCC1 | – | – | 4
